# Screening data deposited in PubChem BioAssay by Johns Hopkins Ion Channel Center.
# MrgX1 antagonist: antagonists of human MrgX1 receptor, primary screen, HEK293 cells, Fluo-4 calcium flux. Mas-related G-protein coupled receptor member X1 (Homo sapiens), Q96LB2. BAM8-22 antagonism; stronger effect = lower value. B-score at 10 µM. 1.3% of 310,000 active. AID 588676, 2011;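 active = calcium-response B-score plate-corrected more than 3 library SD below zero, starting fluorescence within 5 deviations, no agonist response on first addition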;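 also: peak minus trough fluorescence over baseline after final BAM8-22 challenge near maximal dose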
# Target sequence (Q96LB2 whole entry, looked up): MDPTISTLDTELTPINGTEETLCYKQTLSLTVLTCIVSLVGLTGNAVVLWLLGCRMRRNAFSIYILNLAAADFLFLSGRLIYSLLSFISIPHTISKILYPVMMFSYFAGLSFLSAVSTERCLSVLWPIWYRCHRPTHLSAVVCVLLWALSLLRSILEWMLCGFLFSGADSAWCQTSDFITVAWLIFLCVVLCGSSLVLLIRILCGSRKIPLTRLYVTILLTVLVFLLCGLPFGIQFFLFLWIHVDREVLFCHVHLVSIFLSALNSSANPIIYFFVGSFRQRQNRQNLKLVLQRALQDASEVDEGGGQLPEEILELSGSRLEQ
# RGS4 inh: RGS4 inhibitors, primary screen, cell-based, HEK293 M3R inducible RGS4, calcium flux; Regulator of G-protein signaling 4 (Homo sapiens), P49798; Fluo-4 calcium flux; stronger effect = higher value; triggered by carbachol at its EC20; B-score at 10 µM; 0.45% of 310,000 active; AID 463165, 2010;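 active = B-score, a plate-corrected calcium signal, over three deviations above library mean, with baseline fluorescence within five deviations of library mean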;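 also: RGS4 expression induced by doxycycline in cells with stable M3 receptor; B-score is computed from the integrated fluorescence ratio over baseline after carbachol; higher B-score means a larger calcium signal and so more RGS4 inhibition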
# Target sequence (P49798 whole entry, looked up): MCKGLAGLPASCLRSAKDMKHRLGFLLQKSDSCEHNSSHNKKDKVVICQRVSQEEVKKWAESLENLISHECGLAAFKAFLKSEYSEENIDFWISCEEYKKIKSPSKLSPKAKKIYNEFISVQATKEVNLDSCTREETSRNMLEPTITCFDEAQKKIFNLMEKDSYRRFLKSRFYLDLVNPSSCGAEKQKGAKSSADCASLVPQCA
# RGS4 act: RGS4 potentiators or activators, primary screen, cell-based, HEK293 M3R inducible RGS4, calcium flux; 0.92% of 310,000 active; B-score at 10 µM; carbachol calcium flux Fluo4; stronger effect = lower value;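 active = B-score of the integrated calcium signal more than 4 SD below the library mean, with starting fluorescence not abnormally high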;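 also: negative B-score means reduced calcium response which marks RGS4 activation or potentiation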
#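 Also added: carbachol at ECmax as muscarinic agonist stimulus; Assay system: HEK293 cells with stable M3R and inducible RGS4; Timing: overnight RGS4 induction, 30 min dye load 37 °C, 20 min compound RT; Measured by: Fluo4-AM (2 µM) calcium-flux fluorescence, kinetic read.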
# MrgX1 PAM: positive allosteric modulators of MrgX1, primary screen, HEK293 cells, Fluo-4 calcium flux. Mas-related G-protein coupled receptor member X1 (Homo sapiens), Q96LB2. FDSS; stronger effect = higher value. B-score at 10 µM. 0.63% of 310,000 active. AID 588675, 2011;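 active = plate-corrected calcium response at least 3 library SD above typical, normal starting fluorescence, not activating the receptor alone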;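 also: compound read alongside a low EC10 to EC30 dose of BAM8-22 agonist; peak minus trough fluorescence over baseline measured at the second addition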
# MrgX1 ag: agonists of human MrgX1 receptor, primary screen, HEK293 cells, Fluo-4 calcium flux. 0.44% of 310,000 active. AID 588627, 2011. Mas-related G-protein coupled receptor member X1 (Homo sapiens), Q96LB2. Fluo-4 calcium fluorescence, agonist mode; stronger effect = higher value. B-score at 10 µM;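 active = calcium response B-score plate-corrected fluorescence ratio at least 3 library SD, with starting fluorescence B-score inside 5 SD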
#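 Assay system: MrgX1-expressing HEK293 cells / Amount: fifteen thousand cells per well / Doses: test compound in the initial addition of three / Timing: cells plated overnight, dye loaded 0.5 h 37 °C, 0.5 h room temperature / Technique: kinetic calcium dye fluorescence, Fluo-4 NW / Control set: positive and negative controls per plate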
# MrgX1 allo conf: MrgX1 positive allosteric modulators, duplicate retest, confirmation, HEK293 cells, Fluo-4 calcium flux; shares compounds with MrgX1 PAM; Fluo-4 calcium fluorescence, FDSS; activation (ratio percentage), % at 10 µM; 13% of 1,200 active; AID 602413, 2012;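 active = ratio at least 3 SD above the weak peptide control, stable starting fluorescence, no direct agonism earlier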;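 also: compound followed by low BAM8-22 agonist challenge near EC20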
# HEK293 Ca flux: nonspecific calcium signal in parental HEK293, confirmation, counter-screen for MrgX1 antagonist project, parental HEK293 cells, Fluo-4 calcium flux | Fluo-4 calcium fluorescence, FDSS | shares compounds with MrgX1 antagonist | fluorescence ratio F(max-min)/F0 at 10 µM | 2% of 4,000 active;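 active = duplicate-averaged calcium fluorescence ratio at least three times the standard deviation of buffer wells, a nonspecific response in parental cells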
# HEK293 Ca counter: calcium response in parental HEK293 cells, primary screen, counter-screen for MrgX1 allosteric activator project, cell-based, Fluo-4 calcium flux, duplicate. shares compounds with MrgX1 antagonist. Fluo-4 fluorescence ratio; stronger effect = higher value. fluorescence ratio F(max-min)/F0 at 10 µM. 0.4% of 4,000 active. AID 624114, 2012;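 active = calcium fluorescence ratio, averaged over duplicates, at least 3 SD of the buffer-well ratio, meaning a nonspecific response in receptor-free cells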;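 also: untransfected parental HEK293 lacking MrgX1 used as counterscreen for MrgX1 allosteric activators; fluorescence change taken during the second addition on a kinetic imager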
# HEK293 Ca cntr2: calcium response in parental HEK293 cells, primary screen, counter-screen for MrgX1 agonist project, cell-based, Fluo-4 calcium flux, duplicate, agonist mode | fluorescence ratio F(max-min)/F0 at 10 µM | shares compounds with MrgX1 antagonist | Fluo-4 calcium fluorescence (FDSS); stronger effect = higher value | AID 624115, 2012 | 8.7% of 4,000 active;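 active = calcium fluorescence ratio at least three times the spread of buffer wells, meaning a non-specific response in parental cells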
# Numbers stand for hits; - = inactive; . = no result shown. Sampled rows, rich in hits. Any-hit rate of the full collection: about 3.5%.
SMILES,MrgX1 antagonist,RGS4 inh,RGS4 act,MrgX1 PAM,MrgX1 ag,MrgX1 allo conf,HEK293 Ca flux,HEK293 Ca counter,HEK293 Ca cntr2
O=C(CCl)N(c1ccccc1)c1c[nH]c2ccccc12,-,-,-,-,-,.,.,.,.
COc1cc(Br)cc(Br)c1OCC(=O)N/N=C/c1c(C)n(C)n(-c2ccccc2)c1=O,-,-,-,-,-,.,.,.,.
COc1cc(/C=N/N2CCN(Cc3ccccc3)CC2)cc(OC)c1OC(C)=O,-,-,-,-,-,.,.,.,.
O=C(OCCN1C(=O)c2ccccc2C1=O)c1cc(S(=O)(=O)N2CCOCC2)ccc1F,-,-,-,6.8,-,-,-,-,-
CCO[C@@H]1OC(C(=O)N2CCN(Cc3ccccc3)CC2)=C[C@H](c2csc3ccccc23)[C@H]1CCCO,-,-,-,-,-,.,.,.,.
CCCNC(=O)N1C2=NC(C(=O)OC)=C(C(=O)OC)[C@@H]3N(Cc4ccccc4)c4ccccc4[C@]23C[C@H]1CO,-,-,-,-,-,.,.,.,.
CC(C)(C)c1ccc(OCCC(=O)OCC(=O)Nc2ccc(N3CCOCC3)cc2)cc1,-,-,-,-,-,.,.,.,.
Cc1oc2c(cc(NS(=O)(=O)c3ccc(F)cc3)c3ccccc32)c1C(=O)O,-,-,-,-,-,.,.,.,.
COc1ccc(C2(C(=O)Nc3ccc(OC)cc3OC)CCCC2)cc1,-,-,-,12.4,-,-,-,-,-
O=C(NC12CC3CC(CC(C3)C1)C2)c1ccc(-c2ccccc2Cl)o1,-,-,-,6.74,-,-,-,-,-
Cc1ccc(-c2cc3onc(-c4ccccc4)c3c(=O)n2C)cc1,-,.,.,21,-,-,-,-,-
Cc1nn(C)c(C(=O)NC2C3CC4CC(C3)CC2C4)c1Cl (stereo not given),-,-,-,12.9,-,-,-,-,-
CC1CCCC(NS(=O)(=O)c2cc3c(cc2Cl)NC(=O)CO3)C1C (stereo not given),-,-,-,21,-,-,-,-,-
CCC(=O)N(Cc1cc2cc(C)c(C)cc2[nH]c1=O)C1CCCCC1,-,-,-,7.6,-,-,-,-,-
Cn1ncc(Br)c1C(=O)NC12CC3CC(CC(C3)C1)C2,-,-,-,8.6,-,-,-,-,-
Cc1ccc(-n2nc3c(=O)n(CC(=O)NCc4ccccn4)nc(C)c3c2C)cc1,-,-,-,-,-,.,.,.,.
COC(=O)c1ccc(N2C(=O)CC(Sc3n[nH]c(C)n3)C2=O)cc1 (stereo not given),-,-,-,7.8,-,-,-,-,-
COc1ccc(-c2cn(-c3ccccc3)nc2CO)cc1,-,-,-,8.6,-,-,-,-,-
CCOC(=O)COc1cc2oc(=O)cc(C)c2cc1[N+](=O)[O-],-,-,-,-,-,.,.,.,.
CCOC(=O)N1CCN(C(=S)Nc2cc(S(=O)(=O)N3CCOCC3)ccc2Cl)CC1,-,-,-,9.2,-,-,-,-,-
Cc1ccc(OCc2n[nH]c(=S)n2-c2ccccc2)cc1C,-,-,-,8.7,-,-,-,-,-
Cc1ccc(C)c(N2CCN(C(=O)c3csc(C)c3C)CC2)c1,-,-,-,6.88,-,-,-,-,-
O=C1Nc2ccc3sc4ccccc4c3c2C1=O,-,-,-,-,-,.,.,.,.
O=C(NCCCNC(=O)c1cc(Cl)ccc1Cl)c1cnccn1,-,-,-,-,-,.,.,.,.
CCc1n[nH]c(=S)n1/N=C/C(C)=C\c1ccccc1,-,-,-,6.6,-,-,-,-,-
SMILES,MrgX1 antagonist,RGS4 inh,RGS4 act,MrgX1 PAM,MrgX1 ag,MrgX1 allo conf,HEK293 Ca flux,HEK293 Ca counter,HEK293 Ca cntr2
CCOc1ccc(N2C(=O)/C(=C/c3cc(OC)c(OC)c(OC)c3)N(CC(=O)OC)C2=S)cc1,-,-,-,-,-,.,.,.,.
O=C(NCC(=O)N1CCCCCC1)c1ccc(Br)cc1,-,-,-,-,-,.,.,.,.
Cc1cc(C)c(NC(=O)/C(=C/c2ccccc2)c2ccccc2)c(C)c1,-,-,-,-,-,.,.,.,.
Cn1c(-c2ccccc2)cc2onc(-c3ccccc3)c2c1=O,-,.,.,12,-,21.0%,-,-,-
CCCCCCNC(=O)CCc1nc2cccnc2n1Cc1ccc(OC)cc1,-,-,-,-,-,.,.,.,.
COC(=O)c1sc(NC(=O)c2ccc(C)o2)nc1C,-,-,-,-,-,.,.,.,.
Brc1cccc(OCCCNC2CCCC2)c1,-,-,-,-,-,.,.,.,.
CCC(c1nnnn1CCc1ccccc1)N1CCN(c2ccc(OC)cc2)CC1 (stereo not given),-,-,-,7.7,-,-,-,-,-
O=C1NC(O)(c2ccccc2)Oc2ccccc21 (stereo not given),-,-,-,-,-,.,.,.,.
O=C(Nc1ccc(S(=O)(=O)N2CCOCC2)cc1)C1CC1,-,-,-,15,-,-,-,-,-
Clc1ccc(-c2cc3ccccc3nc2N2CCOCC2)cc1,-,-,-,11,-,-,-,-,-
CCC(=O)c1cn([C@H](CCC(OC)OC)CC(=O)OC(C)(C)C)cc1CC,-,-,-,-,-,.,.,.,.
COCc1cc(SC2CCCCC2)nc(C)n1,-,-,-,15,-,-,-,-,-
O=C(Nc1nnc(-c2ccco2)o1)c1cccc(Cl)c1,-,-,-,7.5,-,-,-,-,-
Cc1cc(C(=O)N2CCCC(CCC(=O)N3CCN(c4ccccn4)CC3)C2)c(C)o1 (stereo not given),-,-,-,-,-,.,.,.,.
O=C(O)CCC(=O)Nc1ccccc1Oc1ccccc1,-,-,-,-,-,.,.,.,.
Cc1cc(N2CCN(C)CC2)nc2ccc(NC(=S)N3CCC4(CC3)OCCO4)cc12,-,-,-,7.4,-,-,-,-,-
